Test results published in ChEMBL document CHEMBL4251739, “Rhodanine as a Potent Scaffold for the Development of Broad-Spectrum Metallo-β-lactamase Inhibitors” (ACS Med Chem Lett, 2018).

Experiments:
[1] = tested on: Bacteria; assay: Inhibition of bacterial NDM1 expressed in Escherichia coli DH10B assessed as potentiation of cefazolin-induced antibacterial activity by measuring cefazolin MIC at 32 ug/ml after 16 hrs by broth micro-dilution method (reference value: 8 ug/ml)
[2] = tested on: Bacteria; assay: Inhibition of bacterial L1 expressed in Escherichia coli DH10B assessed as potentiation of cefazolin-induced antibacterial activity by measuring cefazolin MIC at 32 ug/ml after 16 hrs by broth micro-dilution method (reference value: 32 ug/ml)
How it was run: (§1)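 Dose-dependent cefazolin MIC assay against E. coli DH10B expressing L1 from a pBCSK plasmid, with varied inhibitor doses up to 256 µg/mL. Fold decrease in MIC was taken relative to cefazolin alone. Medium pH was monitored during the assay.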

[3] = tested on: Bacteria; assay: Inhibition of bacterial VIM2 expressed in Escherichia coli BL21(DE3) at 50 uM using cefazolin as substrate by spectrometric method relative to control
[4] = Inhibition of bacterial L1 expressed in Escherichia coli BL21(DE3) using cefazolin as substrate by spectrometric method; design: species or system Bacteria
How it was run: (§2)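 Purified enzymes, overexpressed and purified by earlier methods, assayed under steady-state conditions by UV spectrometry in 50 mM Tris, pH 7.0. Substrate for NDM-1, VIM-2 and L1 was cefazolin (50 µM), read at 262 nm. Substrate for ImiS was imipenem (60 µM), read at 300 nm. Inhibitor varied 0–50 µM; IC50 is the concentration giving 50% loss of activity.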

[5] = tested on: Bacteria; assay: Inhibition of bacterial ImiS expressed in Escherichia coli BL21(DE3) at 50 uM using imipenem as substrate by spectrometric method relative to control
[6] = tested on: Bacteria; assay: Inhibition of bacterial VIM2 expressed in Escherichia coli DH10B assessed as potentiation of cefazolin-induced antibacterial activity by measuring cefazolin MIC at 32 ug/ml after 16 hrs by broth micro-dilution method (reference value: 512 ug/ml)
[7] = Inhibition of bacterial NDM1 expressed in Escherichia coli BL21(DE3) using cefazolin as substrate by spectrometric method; design: species or system Bacteria; how it was run: as §2
[8] = tested on: Bacteria; assay: Inhibition of bacterial ImiS expressed in Escherichia coli DH10B assessed as potentiation of imipenem-induced antibacterial activity by measuring imipenem MIC at 32 ug/ml after 16 hrs by broth micro-dilution method (reference value: 2 ug/ml)
[9] = tested on: Bacteria; assay: Inhibition of bacterial NDM1 expressed in Escherichia coli BL21(DE3) at 50 uM using cefazolin as substrate by spectrometric method relative to control
[10] = Inhibition of bacterial VIM2 expressed in Escherichia coli BL21(DE3) using cefazolin as substrate by spectrometric method; design: species or system Bacteria; how it was run: as §2
[11] = tested on: Bacteria; assay: Inhibition of bacterial VIM2 expressed in Escherichia coli DH10B assessed as potentiation of cefazolin-induced antibacterial activity by measuring fold reduction in cefazolin MIC at 32 ug/ml after 16 hrs by broth micro-dilution method relative to cefazolin alone
[12] = Inhibition of bacterial ImiS expressed in Escherichia coli BL21(DE3) using imipenem as substrate by spectrometric method; design: species or system Bacteria; how it was run: as §2
[13] = tested on: Bacteria; assay: Inhibition of bacterial NDM1 expressed in Escherichia coli DH10B assessed as potentiation of cefazolin-induced antibacterial activity by measuring fold reduction in cefazolin MIC at 32 ug/ml after 16 hrs by broth micro-dilution method relative to cefazolin alone
[14] = Cytotoxicity against mouse L929 cells assessed as cell viability up to 200 uM after 48 hrs by CCK8 assay relative to control; type: cell-based; conditions: read-out: Activity
How it was run: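 Mouse fibroblast L929 cells exposed to inhibitors at 12.5, 25, 50, 100, 200 and 400 µM working concentrations; percentage of cells maintaining viability measured.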

[15] = tested on: Bacteria; assay: Inhibition of bacterial L1 expressed in Escherichia coli DH10B assessed as potentiation of cefazolin-induced antibacterial activity by measuring fold reduction in cefazolin MIC at 32 ug/ml after 16 hrs by broth micro-dilution method relative to cefazolin alone; how it was run: as §1

| MIC [1] | MIC [2] | inhibition [3] | IC50 [4] | inhibition [5] | MIC [6] | IC50 [7] | MIC [8] | inhibition [9] | IC50 [10] | fold change (FC) [11] | IC50 [12] | fold change (FC) [13] | fold change (FC) [15] | Structure (SMILES) | viability at 48 h [14] |
| --- | --- | --- | --- | --- | --- | --- | --- | --- | --- | --- | --- | --- | --- | --- | --- |
| 4 µg/mL | 8 µg/mL | < 50% | 0.59 µM | < 50% | 512 µg/mL | 14.3 µM | 1 µg/mL |  |  |  |  |  |  | O=C(O)c1ccc(N2C(=O)/C(=C/c3cccs3)SC2=S)cc1 |  |
| 8 µg/mL | 8 µg/mL | < 50% | 0.77 µM | < 50% | 512 µg/mL |  | 2 µg/mL | < 50% |  |  |  |  |  | O=C(O)CN1C(=O)/C(=C/c2cccs2)SC1=S |  |
| 16 µg/mL | 16 µg/mL |  | 0.32 µM | < 50% | 256 µg/mL |  | 2 µg/mL | < 50% | 4.7 µM |  |  |  |  | COc1ccc(/C=C(\S)C(=O)O)cc1 |  |
| 1 µg/mL | 8 µg/mL |  | 0.03 µM |  | 128 µg/mL | 10.6 µM | 1 µg/mL |  | 3.5 µM | 4 | 7.6 µM | 4 to 8 |  | O=C(O)c1ccc(N2C(=O)/C(=C/c3ccc(Cl)cc3Cl)SC2=S)cc1 |  |
| 4 µg/mL | 4 µg/mL |  | 0.22 µM | < 50% | 256 µg/mL | 27.4 µM | 2 µg/mL |  | 16.8 µM |  |  |  | 8 | O=C(O)CN1C(=O)/C(=C/c2ccccc2[N+](=O)[O-])SC1=S | 80% |
| 8 µg/mL | 8 µg/mL |  | 0.28 µM | < 50% | 512 µg/mL |  | 1 µg/mL | < 50% | 27.9 µM |  |  |  |  | O=C(O)CN1C(=O)/C(=C/c2cccc3ccccc23)SC1=S |  |
| 8 µg/mL | 8 µg/mL | < 50% | 0.1 µM |  | 512 µg/mL |  | 1 µg/mL | < 50% |  |  | 6.9 µM |  |  | O=C(O)c1ccc(N2C(=O)/C(=C/c3cccc4ccccc34)SC2=S)cc1 |  |
| 4 µg/mL | 8 µg/mL | < 50% | 0.18 µM | < 50% | 512 µg/mL | 0.69 µM | 1 µg/mL |  |  |  |  |  |  | O=C(O)c1ccc(N2C(=O)/C(=C/c3ccco3)SC2=S)cc1 |  |
| 4 µg/mL | 8 µg/mL |  | 0.2 µM | < 50% | 256 µg/mL | 15.4 µM | 2 µg/mL |  | 14.4 µM |  |  |  |  | O=C(O)CN1C(=O)/C(=C/c2ccc(F)cc2)SC1=S |  |
| 2 µg/mL | 8 µg/mL |  | 0.21 µM | < 50% | 128 µg/mL | 1.13 µM | 2 µg/mL |  | 0.92 µM | 4 |  | 4 to 8 |  | O=C(O)c1ccc(N2C(=O)/C(=C/c3ccccn3)SC2=S)cc1 |  |
| 1 µg/mL | 8 µg/mL |  | 0.07 µM |  | 128 µg/mL | 12.2 µM | 1 µg/mL |  | 3.6 µM | 4 | 7.7 µM | 4 to 8 |  | O=C(O)c1ccc(N2C(=O)/C(=C/c3ccc(Cl)cc3)SC2=S)cc1 |  |
| 8 µg/mL | 8 µg/mL | < 50% | 0.32 µM | < 50% | 256 µg/mL |  | 2 µg/mL | < 50% |  |  |  |  |  | O=C(O)CN1C(=O)/C(=C/c2ccccc2)SC1=S |  |
| 4 µg/mL | 8 µg/mL | < 50% | 0.6 µM | < 50% | 512 µg/mL | 25.1 µM | 2 µg/mL |  |  |  |  |  |  | COc1ccc(/C=C2\SC(=S)N(CC(=O)O)C2=O)cc1 |  |

More lines, now with the values behind:

| Structure (SMILES) | MIC [1] | MIC [2] | inhibition [3] | IC50 [4] | inhibition [5] | MIC [6] | IC50 [7] | MIC [8] | inhibition [9] | IC50 [10] | fold change (FC) [11] | IC50 [12] | fold change (FC) [13] | fold change (FC) [15] | viability at 48 h [14] |
| --- | --- | --- | --- | --- | --- | --- | --- | --- | --- | --- | --- | --- | --- | --- | --- |
| O=C(O)CN1C(=O)/C(=C/c2ccc(Cl)cc2)SC1=S | 8 µg/mL | 8 µg/mL |  | 0.22 µM | < 50% | 512 µg/mL |  | 2 µg/mL | < 50% | 15.3 µM |  |  |  |  |  |
| O=C(O)c1ccc(N2C(=O)/C(=C/c3ccccc3)SC2=S)cc1 | 1 µg/mL | 8 µg/mL | < 50% | 0.21 µM |  | 512 µg/mL | 8.7 µM | 1 µg/mL |  |  |  | 18.3 µM | 4 to 8 |  |  |
| O=C(O)c1ccc(N2C(=O)/C(=C/c3ccc4ccccc4c3)SC2=S)cc1 | > 64 µg/mL | 8 µg/mL |  | 0.12 µM |  | 128 µg/mL |  | 1 µg/mL | < 50% | 1.9 µM | 4 | 16.5 µM |  |  |  |
| O=C(O)c1ccc(N2C(=O)/C(=C/c3ccc(F)cc3)SC2=S)cc1 | 2 µg/mL | 8 µg/mL |  | 0.08 µM |  | 256 µg/mL | 8.4 µM | 1 µg/mL |  | 6.9 µM |  | 3.6 µM |  |  |  |
| O=C(O)CN1C(=O)/C(=C/c2ccccn2)SC1=S | 8 µg/mL | 8 µg/mL | < 50% | 0.16 µM |  | 512 µg/mL |  | 2 µg/mL | < 50% |  |  | 19.1 µM |  |  |  |
| O=C(O)CN1C(=O)/C(=C/c2ccco2)SC1=S | 8 µg/mL | 8 µg/mL | < 50% | 1.7 µM | < 50% | 512 µg/mL | 47 µM | 2 µg/mL |  |  |  |  |  |  |  |
| O=C(O)CN1C(=O)/C(=C/c2ccc([N+](=O)[O-])cc2[N+](=O)[O-])SC1=S | 8 µg/mL | 4 µg/mL | < 50% | 0.1 µM | < 50% | 512 µg/mL |  | 1 µg/mL | < 50% |  |  |  |  | 8 | 80% |
| O=C(O)CN1C(=O)/C(=C/c2ccc3ccccc3c2)SC1=S | 16 µg/mL | 8 µg/mL | < 50% | 0.37 µM | < 50% | 512 µg/mL |  | 2 µg/mL | < 50% |  |  |  |  |  |  |
| O=C(O)c1ccc(N2C(=O)/C(=C/c3ccc(C(F)(F)F)cc3)SC2=S)cc1 | 4 µg/mL | 8 µg/mL |  | 0.07 µM |  | 128 µg/mL | 10.6 µM | 1 µg/mL |  | 2.36 µM | 4 | 7.8 µM |  |  |  |
| O=C(O)CN1C(=O)/C(=C/c2ccc(C(F)(F)F)cc2)SC1=S | 4 µg/mL | 8 µg/mL |  | 0.11 µM | < 50% | 256 µg/mL | 14.3 µM | 1 µg/mL |  | 12.7 µM |  |  |  |  |  |
| O=C(O)CN1C(=O)/C(=C/c2ccc(Cl)cc2Cl)SC1=S | 4 µg/mL | 16 µg/mL |  | 0.08 µM | < 50% | 256 µg/mL | 21.5 µM | 4 µg/mL |  | 25.1 µM |  |  |  |  |  |
